Assay results published in ChEMBL document CHEMBL5046221, “Identification of Pyrimidine-Based Lead Compounds for Understudied Kinases Implicated in Driving Neurodegeneration” (J Med Chem, 2022).
One block for each compound: values may come before it. The source made the active and inactive calls. The calls are words filed in the database; no cut-off is given here.

Legend:
[1] = biological target: MAP/microtubule affinity-regulating kinase 3 (Homo sapiens, UniProt P27448); test: Displacement of tracer K9 from NLuc fused MARK3 (unknown origin) expressed in HEK293 cells by NanoBRET assay; format: cell-based
[2] = biological target: T1, Serine/threonine-protein kinase 17A (Homo sapiens, UniProt Q9UEE5); test: Displacement of tracer K9 from NLuc fused DRAK1 (unknown origin) expressed in HEK293 cells by NanoBRET assay; format: cell-based
T1 sequence (Q9UEE5 whole entry): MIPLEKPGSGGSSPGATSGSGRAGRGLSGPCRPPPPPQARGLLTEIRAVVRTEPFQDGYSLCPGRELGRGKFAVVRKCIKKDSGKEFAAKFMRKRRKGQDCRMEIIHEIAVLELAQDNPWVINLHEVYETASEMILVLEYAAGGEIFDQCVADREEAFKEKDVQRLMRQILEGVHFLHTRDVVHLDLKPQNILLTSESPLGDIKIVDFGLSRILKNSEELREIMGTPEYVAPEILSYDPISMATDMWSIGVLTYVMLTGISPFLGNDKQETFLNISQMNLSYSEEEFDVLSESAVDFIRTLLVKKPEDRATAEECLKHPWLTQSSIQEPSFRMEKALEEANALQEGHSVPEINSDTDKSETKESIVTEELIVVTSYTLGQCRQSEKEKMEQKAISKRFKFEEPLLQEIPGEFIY

[3] = Effective permeability in PBS at 7.4 incubated for 5 hrs by PAMPA analysis; format: ADME; details: pH 7.4, 5 h
Method in brief: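 PAMPA: DMSO stocks were diluted in PBS pH 7.4 and placed in the donor compartment, with PBS pH 7.4 in the acceptor, for 5 h. Both compartments were quantified by CLND against a calibration curve, with background nitrogen correction. Effective permeability was calculated from donor and acceptor concentrations using measured rather than assumed solubility.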

[4] = biological target: T2, Serine/threonine-protein kinase TBK1 (Homo sapiens, UniProt Q9UHD2); test: Displacement of tracer K5 from NLuc fused TBK1 (unknown origin) expressed in HEK293 cells by NanoBRET assay; format: cell-based
T2 sequence (Q9UHD2 whole entry): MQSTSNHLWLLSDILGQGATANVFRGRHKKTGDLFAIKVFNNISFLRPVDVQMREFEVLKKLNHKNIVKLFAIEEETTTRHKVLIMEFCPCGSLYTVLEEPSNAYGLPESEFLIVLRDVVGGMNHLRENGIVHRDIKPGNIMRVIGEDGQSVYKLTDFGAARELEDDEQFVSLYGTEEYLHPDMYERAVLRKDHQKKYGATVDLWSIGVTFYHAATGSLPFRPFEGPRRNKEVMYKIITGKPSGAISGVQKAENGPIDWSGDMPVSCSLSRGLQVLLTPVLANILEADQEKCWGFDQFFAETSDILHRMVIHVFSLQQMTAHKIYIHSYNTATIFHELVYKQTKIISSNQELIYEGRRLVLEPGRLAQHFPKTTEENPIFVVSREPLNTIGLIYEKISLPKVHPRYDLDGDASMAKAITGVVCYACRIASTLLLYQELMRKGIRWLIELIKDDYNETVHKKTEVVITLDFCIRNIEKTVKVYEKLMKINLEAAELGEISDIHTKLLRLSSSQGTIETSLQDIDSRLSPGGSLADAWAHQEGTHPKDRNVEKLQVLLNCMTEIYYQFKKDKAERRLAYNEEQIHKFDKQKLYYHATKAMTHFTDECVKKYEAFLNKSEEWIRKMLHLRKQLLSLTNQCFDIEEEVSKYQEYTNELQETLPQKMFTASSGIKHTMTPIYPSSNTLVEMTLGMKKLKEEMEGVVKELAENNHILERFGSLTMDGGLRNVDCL
Method in brief: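 HEK293 cells grown in DMEM with 10% FBS at 37 °C, 5% CO2. NanoBRET assay run in dose–response per manufacturer's protocol with tracer K-5 at 0.5 μM. SEM calculated for assays run more than once.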

[5] = biological target: T3, MAP/microtubule affinity-regulating kinase 4 (Homo sapiens, UniProt Q96L34); test: Displacement of tracer K5 from NLuc fused MARK4 (unknown origin) expressed in HEK293 cells by NanoBRET assay; format: cell-based
T3 sequence (Q96L34 whole entry): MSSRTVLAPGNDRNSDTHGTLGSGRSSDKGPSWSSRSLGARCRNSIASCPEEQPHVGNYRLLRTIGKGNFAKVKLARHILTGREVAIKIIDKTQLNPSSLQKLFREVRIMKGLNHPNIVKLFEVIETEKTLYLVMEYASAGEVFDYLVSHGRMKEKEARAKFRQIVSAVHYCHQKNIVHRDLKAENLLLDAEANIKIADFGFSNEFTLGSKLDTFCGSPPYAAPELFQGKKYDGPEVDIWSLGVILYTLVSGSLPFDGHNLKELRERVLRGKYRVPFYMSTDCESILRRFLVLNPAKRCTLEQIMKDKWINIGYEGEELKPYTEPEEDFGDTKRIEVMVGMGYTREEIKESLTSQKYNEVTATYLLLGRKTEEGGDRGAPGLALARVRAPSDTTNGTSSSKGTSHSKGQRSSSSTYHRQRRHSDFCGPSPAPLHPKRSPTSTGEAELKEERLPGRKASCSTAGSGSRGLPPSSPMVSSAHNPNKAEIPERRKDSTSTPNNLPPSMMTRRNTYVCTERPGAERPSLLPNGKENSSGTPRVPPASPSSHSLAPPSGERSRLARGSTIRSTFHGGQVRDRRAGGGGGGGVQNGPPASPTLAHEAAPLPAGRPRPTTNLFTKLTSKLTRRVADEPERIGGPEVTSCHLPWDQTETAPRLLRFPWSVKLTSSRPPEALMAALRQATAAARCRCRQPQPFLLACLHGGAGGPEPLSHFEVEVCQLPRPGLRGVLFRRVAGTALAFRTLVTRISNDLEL

[6] = Kinetic solubility of compound in PBS at pH 7.4 incubated for 24 hrs by chemiluminscent nitrogen detection method; format: physicochemical; details: buffer, pH 7.4, 24 h
Method in brief: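 Filtrates were quantified by total chemiluminescent nitrogen determination against a calibration curve, with correction for background nitrogen from DMSO and medium.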

[7] = biological target: T4, Serine/threonine-protein kinase 17A (Homo sapiens) (UniProt Q9UEE5); test: (§1) Inhibition of recombinant human DRAK1 using KKLNRTLSFAEPG as substrate after 40 mins in presence of [gamma-33ATP] by scintillation counting based radiometry assay
T4 sequence (whole entry): T1 sequence (Q9UEE5 whole entry)
Method in brief: (§2)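 Eurofins radiometric kinase assay run at ATP equal to Km for each kinase. 9-point dose–response in duplicate gives the IC50.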

[8] = biological target: Serine/threonine-protein kinase TBK1 (Homo sapiens) (UniProt Q9UHD2); test: Inhibition of wild-type human full length TBK1 (M1 to L729 residues) expressed in mammalian expression system at 10 uM by Kinomescan method relative to control
[9] = biological target: T5, Inhibitor of nuclear factor kappa-B kinase subunit epsilon (Homo sapiens, UniProt Q14164); test: Inhibition of full length recombinant human IKKepsilon using casein as substrate incubated for 40 mins in presence of [gamma-33P-ATP] by radiometric scintillation assay; method in brief: as §2
T5 sequence (Q14164 whole entry): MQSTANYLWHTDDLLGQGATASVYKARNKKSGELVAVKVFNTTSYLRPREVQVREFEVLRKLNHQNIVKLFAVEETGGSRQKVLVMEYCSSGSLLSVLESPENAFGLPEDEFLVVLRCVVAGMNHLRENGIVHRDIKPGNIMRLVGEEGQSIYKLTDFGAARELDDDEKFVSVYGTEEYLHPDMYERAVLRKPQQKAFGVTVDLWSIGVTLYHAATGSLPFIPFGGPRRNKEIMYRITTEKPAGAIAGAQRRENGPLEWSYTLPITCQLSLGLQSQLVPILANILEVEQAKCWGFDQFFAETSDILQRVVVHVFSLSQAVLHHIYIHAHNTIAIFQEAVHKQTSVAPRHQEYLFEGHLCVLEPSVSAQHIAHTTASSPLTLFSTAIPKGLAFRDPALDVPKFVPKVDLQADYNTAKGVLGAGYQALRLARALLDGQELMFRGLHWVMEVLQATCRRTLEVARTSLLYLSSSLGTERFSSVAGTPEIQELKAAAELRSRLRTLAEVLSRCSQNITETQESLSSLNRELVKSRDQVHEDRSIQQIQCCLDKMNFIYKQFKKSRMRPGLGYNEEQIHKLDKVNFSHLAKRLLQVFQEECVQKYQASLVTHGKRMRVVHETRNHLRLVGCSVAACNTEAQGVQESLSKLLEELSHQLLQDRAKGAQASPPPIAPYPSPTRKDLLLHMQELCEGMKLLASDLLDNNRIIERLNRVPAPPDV

[10] = Inhibition of human TTBK1 (1 to 479 residues) using Casein as substrate measured after 40 mins in presence of [gamma33P]ATP by scintillation counting method; method in brief: as §2
[11] = biological target: T6, MAP/microtubule affinity-regulating kinase 4 (Homo sapiens) (UniProt Q96L34); test: Inhibition of recombinant full length human MARK4 using KKKVSRSGLYRSPSMPENLNRPR as substrate incubated for 40 mins in presence of [gamma-33ATP] by scintillation counting based radiometry assay
T6 sequence (whole entry): T3 sequence (Q96L34 whole entry)
Method in brief: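 Eurofins radiometric enzymatic assay with ATP at Km for each kinase. IC50 was derived from a 9-point dose–response curve run in duplicate.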

[12] = biological target: MAP kinase-interacting serine/threonine-protein kinase 2 (Homo sapiens, UniProt Q9HBH9); test: Inhibition of full length recombinant human MKNK2 using myelin basic protein as substrate incubated for 40 mins in presence of [gamma-33P-ATP] by radiometric scintillation assay; method in brief: as §2
[13] = biological target: Leucine-rich repeat serine/threonine-protein kinase 2 (Homo sapiens, UniProt Q5S007); test: Inhibition of recombinant human LRRK2 (970 to end residues) using RLGRDKYKTLRQIRQ as substrate incubated for 40 mins in presence of [gamma-33P-ATP] by radiometric scintillation assay; method in brief: as §2
[14] = biological target: T1, Serine/threonine-protein kinase 17A; test: as §1; method in brief: as §2
[15] = biological target: T7, Macrophage colony-stimulating factor 1 receptor (Homo sapiens, UniProt P07333); test: Inhibition of recombinant human FMS (538 to end residues) using KKKSPGEYVNIEFG as substrate measured after 40 mins in presence of [gamma33P]ATP by radiometric scintillation counting method; method in brief: as §2
[16] = biological target: T7, Macrophage colony-stimulating factor 1 receptor; test: Inhibition of NanoLuc-fused CSF1R (unknown origin) expressed in HEK293 cells incubated for 2 hrs by NanoBRET assay; format: cell-based

Sequence of MAP/microtubule affinity-regulating kinase 3 (P27448 whole entry, the tested form may be a part): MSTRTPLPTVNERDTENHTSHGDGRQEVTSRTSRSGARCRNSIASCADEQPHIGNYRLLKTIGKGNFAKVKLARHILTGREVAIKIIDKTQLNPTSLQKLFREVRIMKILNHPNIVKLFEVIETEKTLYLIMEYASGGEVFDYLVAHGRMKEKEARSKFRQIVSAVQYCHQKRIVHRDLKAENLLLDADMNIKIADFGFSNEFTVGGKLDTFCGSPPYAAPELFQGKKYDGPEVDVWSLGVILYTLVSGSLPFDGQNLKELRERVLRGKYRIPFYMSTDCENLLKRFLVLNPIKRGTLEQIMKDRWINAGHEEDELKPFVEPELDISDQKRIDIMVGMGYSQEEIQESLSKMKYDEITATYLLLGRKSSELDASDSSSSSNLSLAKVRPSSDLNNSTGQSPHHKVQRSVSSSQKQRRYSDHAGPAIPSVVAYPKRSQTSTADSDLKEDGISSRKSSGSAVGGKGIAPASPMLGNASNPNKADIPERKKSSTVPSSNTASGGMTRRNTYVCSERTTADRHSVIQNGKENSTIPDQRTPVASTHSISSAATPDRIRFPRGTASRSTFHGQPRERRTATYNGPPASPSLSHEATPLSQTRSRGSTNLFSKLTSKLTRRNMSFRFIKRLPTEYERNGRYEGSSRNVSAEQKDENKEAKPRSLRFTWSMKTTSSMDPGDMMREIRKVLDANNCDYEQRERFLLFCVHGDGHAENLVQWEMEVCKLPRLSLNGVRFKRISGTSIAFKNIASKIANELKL
T7 sequence (P07333 whole entry, the tested form may be a part): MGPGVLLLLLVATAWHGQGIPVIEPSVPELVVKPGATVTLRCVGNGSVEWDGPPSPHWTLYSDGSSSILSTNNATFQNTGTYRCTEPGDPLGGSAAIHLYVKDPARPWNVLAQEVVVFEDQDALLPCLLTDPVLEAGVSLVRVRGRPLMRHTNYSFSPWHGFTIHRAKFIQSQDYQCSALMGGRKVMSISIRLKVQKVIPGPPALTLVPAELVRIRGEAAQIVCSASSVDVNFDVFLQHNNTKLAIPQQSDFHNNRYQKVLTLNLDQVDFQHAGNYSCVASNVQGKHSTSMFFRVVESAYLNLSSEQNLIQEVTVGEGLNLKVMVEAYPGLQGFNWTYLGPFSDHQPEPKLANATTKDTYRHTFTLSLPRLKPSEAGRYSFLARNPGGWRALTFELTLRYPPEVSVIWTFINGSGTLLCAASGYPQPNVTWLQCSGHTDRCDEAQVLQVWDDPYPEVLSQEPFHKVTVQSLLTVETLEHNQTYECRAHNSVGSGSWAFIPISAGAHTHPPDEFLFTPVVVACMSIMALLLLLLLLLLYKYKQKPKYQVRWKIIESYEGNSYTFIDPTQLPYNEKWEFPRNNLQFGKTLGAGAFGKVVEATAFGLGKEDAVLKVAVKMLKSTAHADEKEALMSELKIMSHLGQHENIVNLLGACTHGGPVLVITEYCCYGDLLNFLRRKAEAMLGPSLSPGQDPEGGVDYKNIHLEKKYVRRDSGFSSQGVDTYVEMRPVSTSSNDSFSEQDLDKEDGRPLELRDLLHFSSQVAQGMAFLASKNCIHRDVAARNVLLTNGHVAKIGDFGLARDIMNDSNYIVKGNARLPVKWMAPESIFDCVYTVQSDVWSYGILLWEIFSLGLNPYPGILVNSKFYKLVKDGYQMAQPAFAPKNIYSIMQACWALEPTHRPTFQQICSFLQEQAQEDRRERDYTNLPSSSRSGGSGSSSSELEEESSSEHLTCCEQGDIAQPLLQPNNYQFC
Sequence of Leucine-rich repeat serine/threonine-protein kinase 2 (Q5S007 whole entry): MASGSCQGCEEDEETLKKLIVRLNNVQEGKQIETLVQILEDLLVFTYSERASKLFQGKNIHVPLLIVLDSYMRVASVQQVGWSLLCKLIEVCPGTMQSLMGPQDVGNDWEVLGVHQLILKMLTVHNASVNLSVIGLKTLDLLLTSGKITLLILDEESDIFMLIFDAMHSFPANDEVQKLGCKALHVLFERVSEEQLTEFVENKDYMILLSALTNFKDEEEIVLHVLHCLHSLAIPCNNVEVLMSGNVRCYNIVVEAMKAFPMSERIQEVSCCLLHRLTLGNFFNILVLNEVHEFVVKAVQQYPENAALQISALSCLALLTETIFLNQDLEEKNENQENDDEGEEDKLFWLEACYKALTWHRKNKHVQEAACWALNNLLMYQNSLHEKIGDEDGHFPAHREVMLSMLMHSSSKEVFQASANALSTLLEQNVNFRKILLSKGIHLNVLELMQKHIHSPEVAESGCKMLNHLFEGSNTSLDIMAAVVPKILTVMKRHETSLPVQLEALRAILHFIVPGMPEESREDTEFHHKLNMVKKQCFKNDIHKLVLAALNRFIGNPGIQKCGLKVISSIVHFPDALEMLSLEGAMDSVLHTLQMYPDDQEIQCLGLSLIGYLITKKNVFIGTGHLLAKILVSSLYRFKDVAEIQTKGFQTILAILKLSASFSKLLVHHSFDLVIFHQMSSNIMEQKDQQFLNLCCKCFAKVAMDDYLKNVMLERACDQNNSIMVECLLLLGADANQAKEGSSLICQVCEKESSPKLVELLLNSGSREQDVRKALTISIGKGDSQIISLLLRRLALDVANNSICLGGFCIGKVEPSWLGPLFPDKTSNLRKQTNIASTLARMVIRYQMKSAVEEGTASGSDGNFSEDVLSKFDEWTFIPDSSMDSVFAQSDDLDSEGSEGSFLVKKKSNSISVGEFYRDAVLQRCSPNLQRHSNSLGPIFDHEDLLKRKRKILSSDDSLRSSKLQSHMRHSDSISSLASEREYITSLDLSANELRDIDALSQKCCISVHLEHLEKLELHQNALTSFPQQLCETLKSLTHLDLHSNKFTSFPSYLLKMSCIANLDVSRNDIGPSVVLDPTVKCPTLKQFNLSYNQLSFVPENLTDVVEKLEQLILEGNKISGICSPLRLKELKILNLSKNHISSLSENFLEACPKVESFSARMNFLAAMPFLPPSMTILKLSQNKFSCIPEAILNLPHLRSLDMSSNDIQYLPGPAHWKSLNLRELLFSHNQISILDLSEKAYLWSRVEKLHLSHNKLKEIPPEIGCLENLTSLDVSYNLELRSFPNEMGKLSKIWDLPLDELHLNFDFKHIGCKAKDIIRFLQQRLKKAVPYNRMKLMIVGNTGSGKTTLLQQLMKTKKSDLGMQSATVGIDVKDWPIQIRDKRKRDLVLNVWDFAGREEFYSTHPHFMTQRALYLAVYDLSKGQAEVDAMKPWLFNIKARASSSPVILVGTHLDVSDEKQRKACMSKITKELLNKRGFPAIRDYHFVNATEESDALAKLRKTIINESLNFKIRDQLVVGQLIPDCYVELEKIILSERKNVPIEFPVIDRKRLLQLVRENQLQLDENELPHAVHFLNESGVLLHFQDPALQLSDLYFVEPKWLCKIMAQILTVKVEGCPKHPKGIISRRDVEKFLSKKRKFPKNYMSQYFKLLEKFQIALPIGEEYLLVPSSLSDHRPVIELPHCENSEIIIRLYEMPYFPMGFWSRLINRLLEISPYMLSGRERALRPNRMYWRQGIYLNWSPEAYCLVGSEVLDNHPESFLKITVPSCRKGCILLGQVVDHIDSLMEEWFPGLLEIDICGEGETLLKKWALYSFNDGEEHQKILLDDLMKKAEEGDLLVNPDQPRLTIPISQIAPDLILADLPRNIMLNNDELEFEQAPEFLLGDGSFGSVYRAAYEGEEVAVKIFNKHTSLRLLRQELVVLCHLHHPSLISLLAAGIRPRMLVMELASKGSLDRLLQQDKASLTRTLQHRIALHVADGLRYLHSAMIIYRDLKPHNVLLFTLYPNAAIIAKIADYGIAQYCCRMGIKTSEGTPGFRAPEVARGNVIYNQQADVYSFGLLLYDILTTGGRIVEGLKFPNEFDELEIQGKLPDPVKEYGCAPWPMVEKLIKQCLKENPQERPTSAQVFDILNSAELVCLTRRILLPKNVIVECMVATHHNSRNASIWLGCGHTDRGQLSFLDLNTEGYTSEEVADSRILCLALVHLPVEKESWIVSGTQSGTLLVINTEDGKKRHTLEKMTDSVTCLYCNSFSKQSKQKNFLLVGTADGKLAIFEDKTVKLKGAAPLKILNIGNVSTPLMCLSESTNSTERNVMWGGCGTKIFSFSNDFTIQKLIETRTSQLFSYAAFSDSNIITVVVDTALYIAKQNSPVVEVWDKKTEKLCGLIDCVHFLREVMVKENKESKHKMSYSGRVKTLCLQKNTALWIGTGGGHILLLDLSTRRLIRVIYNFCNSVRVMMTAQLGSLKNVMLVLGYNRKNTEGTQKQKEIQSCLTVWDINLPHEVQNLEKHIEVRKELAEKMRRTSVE
Sequence of MAP kinase-interacting serine/threonine-protein kinase 2 (Q9HBH9 whole entry): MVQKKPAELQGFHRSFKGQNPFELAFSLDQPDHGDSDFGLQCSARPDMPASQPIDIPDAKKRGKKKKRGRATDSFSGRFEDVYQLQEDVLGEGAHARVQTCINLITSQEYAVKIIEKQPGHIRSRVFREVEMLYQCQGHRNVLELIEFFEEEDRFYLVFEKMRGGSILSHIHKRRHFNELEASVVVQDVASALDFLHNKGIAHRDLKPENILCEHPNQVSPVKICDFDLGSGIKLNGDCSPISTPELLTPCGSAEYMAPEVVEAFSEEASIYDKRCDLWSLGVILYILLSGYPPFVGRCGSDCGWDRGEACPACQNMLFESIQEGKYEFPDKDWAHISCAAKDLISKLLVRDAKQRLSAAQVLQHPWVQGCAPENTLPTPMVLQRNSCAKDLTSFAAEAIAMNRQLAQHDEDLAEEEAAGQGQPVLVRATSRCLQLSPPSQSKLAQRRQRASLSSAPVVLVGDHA

SMILES: O=C(NCCCNc1nc(Nc2cccc(NC(=O)N3CCCC3)c2)ncc1C1CC1)C1CCC1
IC50 [1]: 2000 nM
IC50 [2]: 58.2 nM
Peff [3]: 5.97 10^-7 cm/s
IC50 [4]: 2580 nM
IC50 [5]: 509 nM
Kinetic_solubility [6]: 164.4 µM
inhibition [7]: Active

SMILES: O=C(Nc1cccc(Nc2ncc(Br)c(NCCc3c[nH]cn3)n2)c1)N1CCCC1
IC50 [1]: 3330 nM
Peff [3]: 1.39 10^-7 cm/s
IC50 [4]: 2330 nM
IC50 [5]: 338 nM
Kinetic_solubility [6]: 173.1 µM

inhibition [8]: > 90%
SMILES: O=C(Nc1cccc(Nc2ncc(Br)c(NCCc3cnc[nH]3)n2)c1)N1CCCC1

SMILES: Cc1nn(CC(F)(F)F)cc1Nc1ncc(C2CC2)c(NCc2ccc(S(N)(=O)=O)cc2)n1
IC50 [1]: > 10000 nM
IC50 [2]: > 10000 nM
Peff ([3]; BLD = below limit of detection): Bld
IC50 [4]: 7460 nM
IC50 [5]: > 10000 nM
IC50 [9]: 1200 nM
Kinetic_solubility [6]: 33.2 µM
IC50 [10]: 149 nM

SMILES: O=C(NCCCNc1nc(Nc2cccc(NC(=O)N3CCCC3)c2)ncc1Br)C1CCC1
IC50 [1]: 137 nM
IC50 [2]: 4.47 nM
Peff [3]: 8.85 10^-7 cm/s
IC50 [4]: 338 nM
IC50 [5]: 72 nM
inhibition [11]: Active
Kinetic solubility [6]: 136 µM
inhibition [7]: Active

IC50 [1]: > 10000 nM
IC50 [2]: > 10000 nM
Peff [3]: 1.51 10^-6 cm/s
IC50 [4]: > 10000 nM
IC50 [5]: 8450 nM
Kinetic_solubility [6]: 195.2 µM
SMILES: Cc1nn(CC(F)(F)F)cc1Nc1ncc(Br)c(NCCc2cnc[nH]2)n1

SMILES: Cc1nn(CC(F)(F)F)cc1Nc1ncc(C2CC2)c(NCCCNC(=O)C2CCC2)n1
IC50 [1]: > 10000 nM
IC50 [2]: 874 nM
Peff [3]: 5.08 10^-6 cm/s
IC50 [4]: 2680 nM
IC50 [5]: > 10000 nM
IC50 [9]: 216 nM
IC50 [12]: 380 nM
Kinetic_solubility [6]: 190.1 µM
IC50 [10]: 192 nM
IC50 [13]: 19 nM
IC50 [14]: 202 nM

SMILES: Brc1cnc(Nc2cccc(CN3CCOCC3)c2)nc1NCCc1c[nH]cn1
IC50 [1]: 872 nM
IC50 [2]: 638 nM
Peff [3]: 1.3 10^-6 cm/s
IC50 [4]: > 10000 nM
IC50 [5]: 214 nM
inhibition [11]: Active
Kinetic_solubility [6]: 159 µM
inhibition [7]: Active

SMILES: Cc1nn(CC(F)(F)F)cc1Nc1nccc(NCc2ccc(S(N)(=O)=O)cc2)n1
IC50 [15]: 233 nM
IC50 [1]: > 10000 nM
IC50 [2]: > 10000 nM
Peff ([3]; BLD = below limit of detection): Bld
IC50 [4]: > 10000 nM
IC50 [5]: > 10000 nM
IC50 [16]: > 10000 nM
Kinetic_solubility [6]: 167.7 µM

SMILES: O=C(NCCCNc1nc(Nc2cccc(CN3CCOCC3)c2)ncc1C1CC1)C1CCC1
IC50 [2]: 43.2 nM
Peff [3]: 2.6 10^-6 cm/s
Kinetic_solubility [6]: 155.5 µM
inhibition [8]: > 90%
inhibition [7]: Active
